Results taken from ChEMBL document CHEMBL1156597, “Structure-activity relationship of kahalalide F synthetic analogues” (J Med Chem, 2008).

Key:
[1] = system: DU-145; assay: Cytotoxicity against human DU145 cells after 48 hrs by SRB assay; format: functional, cell-based; details: Homo sapiens, DU-145, 48 h; for CC50: read-out: LC50 (the source's name)
Method in brief: (§1)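 Cells grown in RPMI 1640 with 10% FBS and penicillin/streptomycin at 37 °C and 5% CO₂, trypsinized, then seeded at 5 × 10³/well. After 18 h drug-free attachment, samples in DMSO/EtOH/PBS (0.5:0.5:99) were added for 48 h continuous exposure. Cells were fixed with cold TCA (1 h, 4 °C) and stained with SRB (10 min). Tris-solubilized stain read at 490 nm. Triplicate wells, mean ± SD; GI₅₀ derived.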

[2] = Cytotoxicity against human IGROV cells after 48 hrs by SRB assay; format: functional; details: for CC50: read-out: LC50 (the source's name); method in brief: as §1
[3] = Cytotoxicity against human IGROV-ET cells after 48 hrs by SRB assay; format: functional; details: for CC50: read-out: LC50 (the source's name); method in brief: as §1
[4] = system: SK-BR-3; assay: Cytotoxicity against human SKBR3 cells after 48 hrs by SRB assay; format: functional; details: SK-BR-3, 48 h; for GI50: read-out: GI50; for CC50: read-out: LC50 (the source's name); method in brief: as §1
[5] = system: SK-MEL-28; assay: Cytotoxicity against human SK-MEL-28 cells after 48 hrs by SRB assay; format: functional, cell-based; details: Homo sapiens, SK-MEL-28, 48 h; for CC50: read-out: LC50 (the source's name); method in brief: as §1
[6] = system: A549; assay: Cytotoxicity against human A549 cells after 48 hrs by SRB assay; format: functional, cell-based; details: Homo sapiens, A549, 48 h; method in brief: as §1
[7] = system: K562; assay: Cytotoxicity against human K562 cells after 48 hrs by SRB assay; format: functional; details: K562, 48 h; for CC50: read-out: LC50 (the source's name); method in brief: as §1
[8] = system: PANC-1; assay: Cytotoxicity against human PANC1 cells after 48 hrs by SRB assay; format: functional; details: PANC-1, 48 h; for CC50: read-out: LC50 (the source's name); method in brief: as §1
[9] = system: HT-29; assay: Cytotoxicity against human HT29 cells after 48 hrs by SRB assay; format: functional, cell-based; details: Homo sapiens, HT-29, 48 h; for CC50: read-out: LC50 (the source's name); method in brief: as §1
[10] = system: LoVo; assay: Cytotoxicity against human LoVo cells after 48 hrs by SRB assay; format: functional; details: for CC50: read-out: LC50 (the source's name)
[11] = system: LoVo; assay: Cytotoxicity against human doxorubicin resistant LoVo cells after 48 hrs by SRB assay; format: functional; details: for CC50: read-out: LC50 (the source's name); method in brief: as §1
[12] = system: HeLa; assay: Cytotoxicity against human HeLa cells after 48 hrs by SRB assay; format: functional; details: for CC50: read-out: LC50 (the source's name); method in brief: as §1
[13] = Cytotoxicity against human HeLa-APL cells after 48 hrs by SRB assay; format: functional; method in brief: as §1

Row | Compound | GI50 ([1]; read-out: GI50) [nM] | CC50 [1] [nM] | GI50 [2] [nM] | GI50 ([2]; read-out: GI50) [nM] | CC50 [2] [nM] | GI50 [3] [nM] | GI50 ([3]; read-out: GI50) [nM] | CC50 [3] [nM] | TGI [4] [nM] | GI50 [4] [nM] | CC50 [4] [nM] | GI50 ([5]; read-out: GI50) [nM] | CC50 [5] [nM] | LC50 [6] [nM] | GI50 ([6]; read-out: GI50) [nM] | CC50 [7] [nM] | GI50 [8] [nM] | TGI [8] [nM] | CC50 [8] [nM] | CC50 [9] [nM] | also measured
1 | C/C=C1\NC(=O)[C@H](Cc2ccc(Cl)c(Cl)c2)NC(=O)[C@@H](C(C)C)NC(=O)[C@@H]([C@H](C)CC)NC(=O)[C@H](NC(=O)[C@H](NC(=O)[C@H](CCCN)NC(=O)[C@H]2CCCN2C(=O)[C@H](NC(=O)[C@@H](NC(=O)[C@@H](NC(=O)[C@H](NC(=O)CC[C@@H](C)CC)C(C)C)[C@@H](C)O)C(C)C)C(C)C)[C@H](C)CC)[C@H](C)OC(=O)[C@H](C(C)C)NC1=O | 266 | 734 | 329 | 383 | 567 | 379 | 246 | 539 | 368 | 283 | 1030 | 587 | 1210 | 6270 | 110 | 1850 | 2090 | 1950 | 1810 | 201 | GI50 [1]: 370 nM; GI50 [5]: 852 nM; GI50 [6]: 206 nM; GI50 [10]: 426 nM; TGI [10]: 451 nM; CC50 [10]: 319 nM; GI50 [11]: 299 nM; TGI [11]: 248 nM; CC50 [11]: 134 nM; GI50 [12]: 493 nM; TGI [12]: 813 nM; CC50 [12]: 1100 nM; GI50 [13]: 1020 nM; LC50 (concentration giving 50% net cell kill) [13]: 1140 nM; TGI [13]: 1080 nM
2 | C/C=C1\NC(=O)[C@H](Cc2ccccc2)N(C)C(=O)[C@@H](C(C)C)NC(=O)[C@@H]([C@H](C)CC)NC(=O)[C@H](NC(=O)[C@H](NC(=O)[C@H](CCCN)NC(=O)[C@H]2CCCN2C(=O)[C@H](NC(=O)[C@@H](NC(=O)[C@@H](NC(=O)[C@H](NC(=O)CC[C@@H](C)CC)C(C)C)[C@@H](C)O)C(C)C)C(C)C)[C@H](C)CC)[C@H](C)OC(=O)[C@H](C(C)C)NC1=O | 1230 | 1030 | 596 | 862 | 493 | 642 | 999 | 451 | 286 | 324 | 76.8 | 1350 | 1190 | 999 | 1300 | 1410 | 1920 | 2100 | 2000 | 220 | TGI [1]: 1130 nM; TGI [5]: 1270 nM; TGI [6]: 1130 nM; GI50 [7]: 2140 nM; TGI [7]: 1730 nM; GI50 [9]: 274 nM; TGI [9]: 236 nM; GI50 [10]: 386 nM; TGI [10]: 431 nM; CC50 [10]: 486 nM; GI50 [11]: 318 nM; TGI [11]: 311 nM; CC50 [11]: 305 nM; GI50 [12]: 528 nM; TGI [12]: 766 nM; CC50 [12]: 781 nM; GI50 [13]: 1110 nM; LC50 (concentration giving 50% net cell kill) [13]: 936 nM; TGI [13]: 1020 nM
3 | C/C=C1\NC(=O)[C@H](Cc2ccc(OC)cc2)NC(=O)[C@@H](C(C)C)NC(=O)[C@@H]([C@H](C)CC)NC(=O)[C@H](NC(=O)[C@H](NC(=O)[C@H](CCCN)NC(=O)[C@H]2CCCN2C(=O)[C@H](NC(=O)[C@@H](NC(=O)[C@@H](NC(=O)[C@H](NC(=O)CC[C@@H](C)CC)C(C)C)[C@@H](C)O)C(C)C)C(C)C)[C@H](C)CC)[C@H](C)OC(=O)[C@H](C(C)C)NC1=O | 858 | 1060 | 502 | 442 | 581 | 384 | 295 | 465 | 284 | 283 | 824 | 1190 | 1280 | 6420 | 526 | 1890 | 3120 | 4340 | 1990 | 45.4 | GI50 [1]: 947 nM; TGI [5]: 1230 nM; GI50 [6]: 557 nM; GI50 [10]: 320 nM; TGI [10]: 285 nM; CC50 [10]: 106 nM; GI50 [11]: 237 nM; TGI [11]: 214 nM; CC50 [11]: 79.2 nM; GI50 [12]: 766 nM; TGI [12]: 848 nM; CC50 [12]: 943 nM; GI50 [13]: 1010 nM; LC50 (concentration giving 50% net cell kill) [13]: 1220 nM; TGI [13]: 1160 nM
